In general, inhibition refers to how much of the control response was suppressed.

The structures appear in SMILES notation.

The first assay deals with T1, Ornithine decarboxylase (Mus musculus) (UniProt P00860).
T1 sequence (whole entry): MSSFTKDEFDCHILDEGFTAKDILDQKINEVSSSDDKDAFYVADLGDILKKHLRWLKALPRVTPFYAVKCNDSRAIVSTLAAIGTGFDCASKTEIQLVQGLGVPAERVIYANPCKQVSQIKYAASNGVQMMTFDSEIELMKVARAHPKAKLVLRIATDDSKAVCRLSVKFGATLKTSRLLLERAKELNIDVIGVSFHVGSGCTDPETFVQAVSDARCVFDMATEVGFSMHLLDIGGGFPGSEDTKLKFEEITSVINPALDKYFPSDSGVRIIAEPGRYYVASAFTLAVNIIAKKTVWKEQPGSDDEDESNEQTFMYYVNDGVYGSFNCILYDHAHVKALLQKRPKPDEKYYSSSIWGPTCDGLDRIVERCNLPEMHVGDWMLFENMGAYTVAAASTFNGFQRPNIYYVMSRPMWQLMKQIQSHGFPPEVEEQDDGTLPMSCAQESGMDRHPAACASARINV
Kind of assay: (§1) Percent inhibition of TPA-induced ornithine decarboxylase activity. The conditions noted are these: tested as the 2H-labelled form; concentration not given here. The assay is classed as functional. Summed up: (§2)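 Mouse epidermal ODC was induced by topical TPA on the back skin, with each retinoid applied topically to the back at 1.7 or 17 nmol. Each treatment used 3–6 groups of 3–4 mice. Epidermal ODC activity was measured by a previously described method and reported as % inhibition versus TPA-only controls (mean ± SE).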
With `CC1=C(/C=C/C(C)=C/C=C/C(C)=C/C(=O)O)C(C)(C)CCC1`, the inhibition worked out at 90%.

In another assay the target is T1, Ornithine decarboxylase (Mus musculus). The assay is described as §1. Set-up: concentration or dose not given beside the values. The conditions noted are these: concentration not given here. The assay is classed as functional. Summed up:
as §2
As for `CCOC(=O)\C=C(C)/C=C/C=C(C)/C=C/C12CC1(C)CCCC2(C)C` (stereo not drawn), the inhibition came out at 45%.
The same measure, in the same setting: for `CCOC(=O)/C=C(C)/C=C/C=C(C)/C=C/C12CC1(C)CCCC2(C)C` (stereo not drawn) the value was 70%; for `CCOC(=O)/C=C(C)/C=C/C=C(C)/C=C/C1CC2CCC1C2` (stereo not drawn), 64%; for `CC1=C(/C=C/C(C)=C/C=C/C(C)=C\C(=O)O)C(C)(C)CCC1`, 96%.
The same measure, in the same setting: then `CC1=C(/C=C/C(C)=C/C=C/C(C)=C/C(=O)O)C(C)(C)CCC1`, with 92%; and `CCOC(=O)c1ccc(/C=C(C)/C=C/C23CC2(C)CCCC3(C)C)cc1` (stereo not drawn), with 80%; and `CCOC(=O)c1ccc(/C=C(C)/C=C/C2=C(C)CCCC2(C)C)cc1`, with 80%.
Still for that read-out and setting: for `CCOC(=O)c1ccc(/C=C(C)/C=C/C23OC2(C)CCCC3(C)C)cc1` (stereo not drawn) the value was 80%; for `CCOC(=O)/C=C(C)/C=C/C=C(C)/C=C/C1=CC2CCC1C2` (stereo not drawn), 54%.
On to `CCOC(=O)/C=C(C)/C=C/C=C(C)/C=C/C1=C(C)C2(CCC1(C)C)CC2`, for which the inhibition came out at 72%.
With `CCOC(=O)\C=C(C)/C=C/C=C(C)/C=C/C1=C(C)C2(CCC1(C)C)CC2`, the inhibition was found to be 67%.

Staying with this assay, now noted: tested as the 2H-labelled form, concentration not given here.
The molecule `CC1=C(/C=C/C(C)=C/C=C/C(C)=C/C(=O)O)C(C)(C)CCC1` had an inhibition of 90%.

Values taken from ChEMBL document CHEMBL1121875, “Retinoic acid analogues with ring modifications. Synthesis and pharmacological activity” (J Med Chem, 1981).
